Test results taken from ChEMBL document CHEMBL1157097, “Humulane and germacrane sesquiterpenes from Ferula lycia” (J Nat Prod, 2010).

Tests used:
[1] = tested on: Raji; test: Cytotoxicity against human Raji cells by MTT assay; format: functional, cell-based
Procedure, shortened: (§1)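 Cells grown in RPMI 1640 with 1% glutamine, 1% penicillin/streptomycin and 10% fetal calf serum, then exposed to the sesquiterpenes. Viability was read by MTT. Bone marrow came from three healthy volunteers who gave informed consent. Camptothecin was the positive control for Raji.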

[2] = Cytotoxicity against human bone marrow cells by MTT assay; format: cell-based; settings: Bone marrow cell; procedure, shortened: as §1
[3] = Cytotoxicity against mouse dasatinib-resistant DA1-3b cells carrying pCDNA3-p210BCR/ABL plasmid by MTT assay; format: functional, cell-based; procedure, shortened: as §1
[4] = tested on: K562; test: Cytotoxicity against human imitinib-resistant K562 cells by MTT assay; format: functional, cell-based; procedure, shortened: as §1
[5] = Mus musculus, DA1-3b, read-out: IC50
[6] = Homo sapiens, K562, read-out: IC50

**Q.** Which results are given for `C/C1=C\[C@H](OC(=O)c2ccc(O)cc2)[C@H](C(C)C)CC/C(C)=C/CC1`?
**A.** IC50 [1]: 20.9 µM; IC50 [2]: > 50 µM; IC50 [3, 5]: 24.7 µM; IC50 [4, 6]: 25.3 µM

**Q.** What does the source list for `COc1cc(C(=O)O[C@H]2/C=C(\C)CC/C=C(\C)CC[C@H]2C(C)C)ccc1O`?
**A.** IC50 ([3]; da1-3b): Not Active; IC50 ([4]; k562): Not Active

**Q.** What does the source list for `CC[C@@]1(O)C(=O)OCc2c1cc1n(c2=O)Cc2cc3ccccc3nc2-1` [CAMPTOTHECIN]?
**A.** IC50 [1]: 1 µM; IC50 [3, 5]: 0.03 µM; IC50 [4, 6]: 0.002 µM

**Q.** Which IC50 [3, 5] does the source give for `C/C1=C/[C@H](O)C(C)(C)CCC/C(C)=C/C[C@H]1OC(=O)c1ccc(O)cc1` [JUNIFERDIN] here?
**A.** 23.7 µM

**Q.** What about the IC50 [4, 6] of the same compound?
**A.** > 50 µM

**Q.** Which IC50 [1] does the source give for `CC(=O)O[C@H]1/C=C(/C)[C@H](OC(=O)c2ccc(O)cc2)C/C=C(\C)CCCC1(C)C` [JUNIFERININ] here?
**A.** 13 µM

**Q.** What about the IC50 [2] of the same compound?
**A.** 30.7 µM

**Q.** What about the IC50 [3, 5] of the same compound?
**A.** 18.6 µM

**Q.** What about the IC50 [4, 6] of the same compound?
**A.** 33 µM

**Q.** For `COc1cc(C(=O)O[C@@H]2C/C=C(\C)CCCC(C)(C)[C@@H](O)/C=C\2C)ccc1O` [JUNIFERIN], which IC50 [3, 5] is on record?
**A.** 29 µM

**Q.** And the IC50 [4, 6]?
**A.** > 50 µM

**Q.** For `C/C=C(/C)C(=O)O[C@@H]1C/C=C(\C)CCCC(C)(C)[C@@H](O)/C=C\1C` [LYCIFERIN A], which IC50 ([3]; da1-3b) is on record?
**A.** Not Active

**Q.** And the IC50 ([4]; k562)?
**A.** Not Active

**Q.** With `C/C=C(/C)C(=O)O[C@@H]1C/C=C(\C)CCCC(C)(C)[C@@H](OC(C)=O)/C=C\1C` [LYCIFERIN B] as the compound, how does the IC50 [3, 5] read?
**A.** 45 µM

**Q.** And the IC50 [4, 6]?
**A.** > 50 µM

**Q.** With `C/C1=C/[C@H](O)C(C)(C)CCC/C(C)=C/C[C@H]1OC(=O)c1ccccc1` [LYCIFERIN C] as the compound, how does the IC50 ([3]; da1-3b) read?
**A.** Not Active

**Q.** And the IC50 ([4]; k562)?
**A.** Not Active

**Q.** Which IC50 [3, 5] does the source give for `CC(=O)O[C@H]1/C=C(/C)[C@H](OC(=O)c2ccccc2)C/C=C(\C)CCCC1(C)C` [LYCIFERIN D] here?
**A.** 45 µM

**Q.** And the IC50 [4, 6]?
**A.** > 50 µM

**Q.** With `COc1cc(C(=O)O[C@@H]2C/C=C(\C)CCCC(C)(C)[C@@H](OC(C)=O)/C=C\2C)ccc1O` [LYCIFERIN E] as the compound, how does the IC50 [3, 5] read?
**A.** 20.1 µM

**Q.** What about the IC50 [4, 6] of the same compound?
**A.** 41.5 µM

**Q.** For `C=C1/C=C/C(C)(C)[C@H](OC(=O)c2ccc(O)c(OC)c2)CC/C(C)=C/CC1` [VANILLOYL FERVANOL], which IC50 ([3]; da1-3b) is on record?
**A.** Not Active

**Q.** And the IC50 ([4]; k562)?
**A.** Not Active
